From PMC5551398 (Biochemistry, 2017)
Each block holds one molecule with its values, some of them ahead of it. Bridge positions count the residues as written; N and C are the ends. Primed or numbered codes have the meaning given here. Ends that are not written are not given here. Peptide text beside a SMILES is read from it. * marks the point of attachment. FITC = O=C1OC2(c3ccc(O)cc3Oc3cc(O)ccc32)c2ccc(NC(=S)*)cc21; Biotin = O=C1N[C@H]2[C@H](CS[C@H]2CCCCC(=O)*)N1; FITC′ = fluorescein isothiocyanate label; Ahx = NCCCCCC(=O)O

Assays:
[1] = molecular target: T1, MBP-CTR ECD (hCTR.36-151) (Homo sapiens, UniProt P30988); assay: FP saturation peptide-binding assay, MBP-CTR ECD WT
T1 sequence (P30988 36-151): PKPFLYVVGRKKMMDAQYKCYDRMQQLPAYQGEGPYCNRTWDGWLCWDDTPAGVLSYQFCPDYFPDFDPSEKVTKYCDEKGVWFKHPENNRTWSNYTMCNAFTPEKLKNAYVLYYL
Procedure, shortened: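 MBP-CTR ECD was produced in HEK293S GnTI− cells and left untreated, digested with Endo H (4 µl of 500 U/µl, GlycoBuffer 3, 22°C, 30 min), or given heat-inactivated Endo H (75°C, 10 min). Digests were serially diluted (top 3 µM) and titrated against 10 nM FITC-AC413(6-25) Y25P, 1 h, dark, room temperature, HEPES pH 7.4 buffer. Anisotropy corrected for intensity quenching. Duplicate samples.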

[2] = molecular target: T2, MBP-CTR ECD (Homo sapiens, UniProt P30988); assay: Competition AlphaLISA peptide-binding assay
T2 sequence (P30988 36-151): T1 sequence (P30988 36-151)
Procedure, shortened: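 Binding by AlphaLISA competition. MBP-CTR ECD from transfected HEK293T cells (150 nM) was mixed with 150 nM biotinylated sCT and competitor peptide. Luminescence read at 680/615 nm. Three independent experiments, duplicate samples.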

[3] = molecular target: T3, MBP-free H6-CTR ECD (residues 32-140) (human, UniProt P30988-2 32-140); assay: ITC
T3 sequence (looked up): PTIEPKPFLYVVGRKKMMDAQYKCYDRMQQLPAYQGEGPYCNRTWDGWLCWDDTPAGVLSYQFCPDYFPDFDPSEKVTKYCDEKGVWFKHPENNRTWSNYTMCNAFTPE

[4] = molecular target: T4, MBP-CTR ECD-H6 produced in E. coli (human, UniProt P30988-2 36-151); assay: fluorescence polarisation
T4 sequence (looked up): T1 sequence (P30988 36-151)

[5] = molecular target: T5, MBP-hCTR.36-151-H6 produced in HEK293S GnTI- cells (human, UniProt P30988-2 36-151, core N-glycans (Man5GlcNAc2) at N73, N125, N130); assay: fluorescence polarisation
T5 sequence (looked up): T1 sequence (P30988 36-151)

[6] = molecular target: T6, MBP-hCTR.36-151-H6 produced in HEK293T cells (human, UniProt P30988-2 36-151, complex N-glycans at N73, N125, N130); assay: fluorescence polarisation
T6 sequence (looked up): T1 sequence (P30988 36-151)

[7] = molecular target: T6, MBP-hCTR.36-151-H6 produced in HEK293T …; assay: AlphaScreen or HTRF
[8] = molecular target: T6, MBP-hCTR.36-151-H6 produced in HEK293T …; assay: fluorescence polarisation; remark: listed apart in the source
[9] = molecular target: T6, MBP-hCTR.36-151-H6 produced in HEK293T …; assay: fluorescence polarisation; remark: listed apart in the source
[10] = molecular target: T6, MBP-hCTR.36-151-H6 produced in HEK293T …; assay: AlphaScreen or HTRF; remark: listed apart in the source
[11] = molecular target: T6, MBP-hCTR.36-151-H6 produced in HEK293T …; assay: fluorescence polarisation; remark: listed apart in the source
[12] = molecular target: T7, MBP-RAMP2-(GS)5-CTR ECD-H6 produced in E. coli (human, UniProt O60895 55-140; P30988-2 36-151); assay: fluorescence polarisation
T7 chain: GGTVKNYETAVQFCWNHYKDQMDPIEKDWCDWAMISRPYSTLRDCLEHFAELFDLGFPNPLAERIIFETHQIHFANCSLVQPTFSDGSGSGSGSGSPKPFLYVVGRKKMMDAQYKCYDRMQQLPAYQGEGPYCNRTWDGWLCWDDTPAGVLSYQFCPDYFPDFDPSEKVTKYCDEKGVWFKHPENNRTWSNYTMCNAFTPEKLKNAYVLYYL

Kd [1]: 115 nM | IC50 [2]: 47.9 nM
Molecule: CC(C)C[C@H](NC(=O)[C@H](CCCNC(=N)N)NC(=O)[C@@H](NC(=O)[C@H](CC(C)C)NC(=O)[C@H](Cc1ccccc1)NC(=O)[C@H](CC(N)=O)NC(=O)[C@H](C)NC(=O)CCCCCNC(=S)Nc1ccc2c(c1)C(=O)OC21c2ccc(O)cc2Oc2cc(O)ccc21)C(C)C)C(=O)N[C@@H](CCC(N)=O)C(=O)N[C@H](C(=O)N[C@@H](Cc1ccc(O)cc1)C(=O)N1CCC[C@H]1C(=O)N[C@@H](CCCNC(=N)N)C(=O)N[C@H](C(=O)N[C@@H](CC(N)=O)C(=O)N[C@H](C(=O)NCC(=O)N[C@@H](C)C(=O)N[C@@H](CC(N)=O)C(=O)N[C@H](C(=O)N1CCC[C@H]1C(N)=O)[C@@H](C)O)C(C)C)[C@@H](C)O)[C@@H](C)O [FITC-AC413(6-25) Y25P] ({FITC-Ahx}-ANFLVRLQTYPRTNVGANTP-NH2)

IC50 [2]: 708 nM
Molecule: ANFLVRLQTYPRTNVGANTP-NH2 [AC413(6-25) Y25P, reference compound]

Kd [3]: 35000 nM
Molecule: CSNLSTCVLGKLSQELHKLQTYPRTNTGSGTP-NH2 (disulfide 1-7) [sCT(1-32)]

Kd [3]: 16000 nM | dH [3]: -24.2 kcal/mol | stoichiometry N [3]: 1.17 | Ki [4]: ~25000 nM | Ki [5]: ~3000 nM | Ki [6]: ~3000 nM
Molecule: VLGKLSQELHKLQTYPRTNTGSGTP-NH2 [sCT(8-32)]

Ki [6]: 631 nM | pIC50 [7]: 6.15 | pKI [8]: 6.2
Molecule: ANFLVRLQTYPRTNVGANTP-NH2 [AC413(6-25) Y25P]

pKD [9]: 6.94 | IC50 [10]: 47.9 nM | pIC50 [7]: 7.32 | Kd [11]: 115 nM
Molecule: {FITC′-Ahx}-ANFLVRLQTYPRTNVGANTP-NH2 [FITC-Ahx (aminohexanoic acid)-AC413(6-25) Y25P]

Kd [12]: 4570 nM
Molecule: {FITC-Ahx}-ANFLVRLQTYPRTNVGANTY-NH2 [FITC-Ahx-AC413(6-25)]

binding result [10]: binds
B1: Biotin-sCT C1A/C7A (peptide)
peptide: Biotin-ASNLSTAVLGKLSQELHKLQTYPRTNTGSGTP-NH2
SMILES: CC(C)C[C@H](NC(=O)[C@H](CCCCN)NC(=O)CNC(=O)[C@H](CC(C)C)NC(=O)[C@@H](NC(=O)[C@H](C)NC(=O)[C@@H](NC(=O)[C@H](CO)NC(=O)[C@H](CC(C)C)NC(=O)[C@H](CC(N)=O)NC(=O)[C@H](CO)NC(=O)[C@H](C)NC(=O)CCCC[C@@H]1SC[C@@H]2NC(=O)N[C@@H]21)[C@@H](C)O)C(C)C)C(=O)N[C@@H](CO)C(=O)N[C@@H](CCC(N)=O)C(=O)N[C@@H](CCC(=O)O)C(=O)N[C@@H](CC(C)C)C(=O)N[C@@H](Cc1c[nH]cn1)C(=O)N[C@@H](CCCCN)C(=O)N[C@@H](CC(C)C)C(=O)N[C@@H](CCC(N)=O)C(=O)N[C@H](C(=O)N[C@@H](Cc1ccc(O)cc1)C(=O)N1CCC[C@H]1C(=O)N[C@@H](CCCNC(=N)N)C(=O)N[C@H](C(=O)N[C@@H](CC(N)=O)C(=O)N[C@H](C(=O)NCC(=O)N[C@@H](CO)C(=O)NCC(=O)N[C@H](C(=O)N1CCC[C@H]1C(N)=O)[C@@H](C)O)[C@@H](C)O)[C@@H](C)O)[C@@H](C)O
